Assay outcomes from PubChem BioAssay.
TRPC4 PAM = TRPC4 (mouse) allosteric potentiation | HEK293 TRPC4beta/mu-opioid, DAMGO EC20, Fluo-4 Ca2+ flux; stronger effect = higher value | AID 2227 | 310,000 tested, 0.42% active | Q9QUQ5 | B-score at 10 µM;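 active = B-score of calcium response area above 5 SD of library B-scores, with initial fluorescence ratio within 5 SD of library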;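 also: B-score of integrated fluorescence ratio over time as area under calcium response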
TRPC4 inh = blocks the mouse TRPC4 cation channel; HEK293 TRPC4beta/mu-opioid, DAMGO-evoked Fluo4 calcium flux; stronger effect = lower value; Q9QUQ5; 300,000 tested, 0.39% active; B-score at 10 µM;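 active = B-score over 3 SD under the library average, no early fluorescence shift, positive overall ratio signal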
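material = TRPC4beta/mu-opioid receptor HEK293 cell line | probe or stimulus = sequential submaximal and maximal DAMGO stimulation | compound dosing = one concentration per compound | measured by = Fluo4 Ca2+ flux fluorescence | evaluation = integrated fluorescence ratio relative to baseline, converted to per-well B score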
TRPC4 act = opens the mouse TRPC4 cation channel. HEK293 TRPC4beta/mu-opioid, Fluo4 calcium fluorescence; stronger effect = higher value. B-score at 10 µM. 310,000 tested, 0.49% active. Q9QUQ5. AID 2237;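 active = B-score above 5 SD of library B-scores, and initial fluorescence ratio not above library mean plus 5 SD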;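 also: positive B-score marks a calcium rise read as TRPC4 activation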
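Test system: HEK293 cells stably co-expressing mouse TRPC4beta and mu-opioid receptor | Schedule: Fluo4 dye loading 45 min at room temperature, 110 s recording | Measured by: Kinetic Fluo4 calcium fluorescence, 5 s baseline at 1 Hz | Evaluation: B score of integrated ratio | Controls: Buffer (low) and maximal DAMGO (high)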
TRPC6 inhibitor = blocks the mouse TRPC6 cation channel; 310,000 tested, 1.1% active; B-score at 10 µM; Q61143; HEK293-TRPC6, membrane potential dye, ACh-evoked depolarization; stronger effect = lower value;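 active = B-score under library mean minus 3 SD, initial fluorescence not abnormally high, positive integrated signal ratio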;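 also: B-score derived from integrated fluorescence ratio over the kinetic read; more negative B-score means stronger inhibition of depolarization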
Kir21 inh = Kir2.1 (mouse) channel inhibition. P35561. HEK293-Kir2.1, FluxOR thallium flux fluorescence; stronger effect = lower value. B-score at 10 µM. 310,000 tested, 0.85% active. AID 1672;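 active = fluorescence ratio B-score at or below minus 3 SD of library scores, with starting-brightness B-score within 2 SD, cut at about -4.2 in these data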;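 also: channel flux triggered by added potassium and thallium sulfate stimulus; B-score of peak minus minimum fluorescence over baseline after thallium stimulus; more negative B-score means stronger Kir2.1 block with less thallium influx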
Target sequence (P35561 whole entry, looked up): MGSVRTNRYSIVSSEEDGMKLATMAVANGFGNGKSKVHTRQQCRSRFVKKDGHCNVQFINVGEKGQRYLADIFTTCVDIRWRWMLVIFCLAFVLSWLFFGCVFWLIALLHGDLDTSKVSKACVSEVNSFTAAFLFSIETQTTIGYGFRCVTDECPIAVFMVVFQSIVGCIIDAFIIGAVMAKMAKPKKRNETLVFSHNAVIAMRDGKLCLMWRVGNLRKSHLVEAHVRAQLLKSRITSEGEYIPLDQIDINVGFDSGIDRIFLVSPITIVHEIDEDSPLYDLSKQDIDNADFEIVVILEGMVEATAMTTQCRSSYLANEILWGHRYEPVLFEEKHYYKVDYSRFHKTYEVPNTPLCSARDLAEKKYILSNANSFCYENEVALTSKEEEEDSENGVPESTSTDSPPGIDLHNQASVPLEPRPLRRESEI
TRPC6 activator = activators of mouse TRPC6 channel. AID 2550. B-score at 10 µM. Q61143. 310,000 tested, 0.13% active. HEK293-TRPC6 membrane potential dye fluorescence; stronger effect = higher value;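 active = B-score of the integrated fluorescence ratio above library mean plus 3 SD, and starting fluorescence ratio within library mean plus 5 SD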;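 also: higher score means more depolarization so channel activation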
The depositor's hits bear a star; i = inactive. Sampled rows, rich in hits. Any-hit rate of the full collection: about 3%.

SMILES	TRPC4 PAM	TRPC4 inh	TRPC4 act	TRPC6 inhibitor	Kir21 inh	TRPC6 activator
COc1ccc(OC)c(C2=NS(=O)(=O)N(C)C(C(=O)Nc3ccc(F)cc3F)=C2)c1	i	i	i	i	0.88	i
O=C(Cn1c2c(c(-c3ccccc3Cl)cc1=O)CCC2)NCCCN1CCOCC1	i	i	i	i	0.22	i
O=S(=O)(NCc1ccccc1)c1ccc(Cl)cc1	i	i	i	i	-0.89	i
Cc1cccc(-n2c(C)c(C)c3c(N)ncnc32)c1	i	i	i	i	0.01	i
COc1ccc(-n2cccc2C=O)cc1	i	i	i	i	1.06	i
Cc1cc(OCCCCOc2ccc(S(N)(=O)=O)c(C)c2)ccc1S(N)(=O)=O	i	i	i	i	-0.12	i
COc1ccc(CCNC(=O)C2CCC(C(C)(C)C)CC2)cc1OC (stereo unspecified)	i	i	i	i	-9.09*	i
CCOC(=O)c1cc2c(=O)n3ccccc3nc2n(CCOC)c1=NC(=O)c1ccncc1	i	i	i	i	0.65	i
CCOc1cc(N2CCOCC2)c(OCC)cc1NC(=O)Cc1ccc(OC)c(OC)c1	i	i	i	i	-1.87	i
C=CCOc1cccc(/C=C/c2nc3ccccc3c(=O)[nH]2)c1	i	i	i	i	2.3	i
COC(=O)c1ccccc1NC(=S)NC(=O)C1CCCCC1	16*	i	i	i	0.96	i
CCOC(=O)C1CCCN(C(=O)C(C)Oc2ccc(Cl)cc2Cl)C1 (stereo unspecified)	i	i	i	i	-4.71*	i
Cc1ccc(-c2c[n+](CC(=O)Nc3nc(-c4ccc(F)cc4)cs3)c3n2CCC3)cc1	i	-6*	i	i	0.32	i
COc1cc2c(cc1OC)C(C)N(CCc1ccc(Cl)cc1)CC2 (stereo unspecified)	i	-6*	i	i	-0.13	i
C=CCc1ccc(OCCN2CCc3ccccc3C2)c(OC)c1	i	i	i	i	-10.2*	i
O=C(C[N+]1(CC#Cc2ccccc2)CCCCC1)c1ccc(Cl)cc1	i	-6*	i	i	-2.43	i
CCOC(=O)c1ccccc1NC(=O)CSc1nnc(COc2ccccc2)n1CC	i	i	i	i	-6.21*	i
CCOc1cc(/C=C(\C#N)C(=O)Nc2cccc(C(=O)O)c2)cc(Br)c1OC(=O)c1ccc(OC)cc1	22*	i	i	i	-5.35*	i
CCn1c(CNc2ccc(Cl)cc2)nnc1SCC(=O)OC1CCCCC1	i	i	i	i	-6.62*	i
O=C(COc1ccc(C(=O)c2ccccc2)cc1)NCc1ccc(F)cc1	i	i	i	i	-2.33	i
O=[N+]([O-])c1cc(S(=O)(=O)Nc2ccccc2)ccc1N1CCN(c2ccc(O)cc2)CC1	i	i	i	i	1.81	i
c1ccc2cc(CNCc3cccc4ccccc34)ccc2c1	i	i	i	i	-0.08	i
CCOc1ccc(NC(=O)CC2C(=O)N(c3ccc(OC)c(Cl)c3)C(=S)N2C2CC2)cc1 (stereo unspecified)	i	i	i	i	0.49	i
CCCCNC(=O)c1cccc2c(=O)c(C)c(-c3ccccc3)oc12	i	i	i	i	0.69	i
COc1cc(COCC(O)CN2CCN(CCN3C(=O)c4cccc5cccc(c45)C3=O)CC2)cc(OC)c1OC (stereo unspecified)	i	i	i	i	0.03	i
SMILES	TRPC4 PAM	TRPC4 inh	TRPC4 act	TRPC6 inhibitor	Kir21 inh	TRPC6 activator
COc1ccc(C(=O)NNC(=S)NC(=O)c2ccco2)cc1	i	i	50*	i	0.38	i
CCN(CC)S(=O)(=O)N1CCC(C(=O)NCc2ccc(C)cc2)CC1	i	i	i	i	-1.56	i
CC1Cc2ccccc2N1C(=O)CSc1nc2c(c(=O)n(C)c(=O)n2C)n1Cc1ccccc1 (stereo unspecified)	13*	-7*	245*	i	0.88	i
CCCOc1ccc(-c2c(C(=O)N/N=C(\C)COc3ccccc3)nnn2-c2nonc2N)cc1	i	i	i	i	1.02	i
CN(CCOc1ccc(Br)cc1)CC(O)COc1ccc(C#N)cc1 (stereo unspecified)	i	i	i	i	-2.64	i
CCn1cc(C(=O)NCCCOC)c(=O)c2cc(S(=O)(=O)N(C)C)ccc21	i	i	i	i	-0.7	i
